Source: PubChem (several laboratories)
SR-BI DiI inh – mouse SR-BI HDL lipid transfer inhibition; AID 488896; ldlA[mSR-BI] CHO cells, DiI-HDL uptake fluorescence, 3 h; 320,000 compounds, 0.96% hits; inhibition, % at 12.5 µM; Q61009;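 active = mean replicate inhibition of at least 70% and a set share of replicates each scoring 70 or more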
SR-BI DiI-HDL act – SR-BI HDL lipid transfer activation; CHO ldlA[mSR-BI] cells, DiI-HDL uptake fluorescence, 3 h; 100 = double the neutral-control signal; activation, % at 12.5 µM; 320,000 compounds, 0.096% hits; AID 504775;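 active = mean replicate activation of at least 60% and every replicate at or above 60%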
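System: CHO ldlA[mSR-BI] cells / Medium: HEPES-buffered (25 mM, pH 7.4) F12 plus 0.5% BSA / Probe or stimulus: labelled HDL, 10 µg/mL / Doses: single compound concentration, delivered by pin transfer / Schedule: 3 h, 37 °C / Measured by: DiI fluorescence, bottom read / Measure: cell-associated DiI fluorescence as measure of HDL uptake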
AHR act – activates the human aryl hydrocarbon receptor; P35869; AHR-responsive luciferase reporter cells, luminescence; activation, % at 5 µM; 320,000 compounds, 2.5% hits; AID 2796; in the data active = activation above about 47%
Target sequence (P35869 whole entry, looked up): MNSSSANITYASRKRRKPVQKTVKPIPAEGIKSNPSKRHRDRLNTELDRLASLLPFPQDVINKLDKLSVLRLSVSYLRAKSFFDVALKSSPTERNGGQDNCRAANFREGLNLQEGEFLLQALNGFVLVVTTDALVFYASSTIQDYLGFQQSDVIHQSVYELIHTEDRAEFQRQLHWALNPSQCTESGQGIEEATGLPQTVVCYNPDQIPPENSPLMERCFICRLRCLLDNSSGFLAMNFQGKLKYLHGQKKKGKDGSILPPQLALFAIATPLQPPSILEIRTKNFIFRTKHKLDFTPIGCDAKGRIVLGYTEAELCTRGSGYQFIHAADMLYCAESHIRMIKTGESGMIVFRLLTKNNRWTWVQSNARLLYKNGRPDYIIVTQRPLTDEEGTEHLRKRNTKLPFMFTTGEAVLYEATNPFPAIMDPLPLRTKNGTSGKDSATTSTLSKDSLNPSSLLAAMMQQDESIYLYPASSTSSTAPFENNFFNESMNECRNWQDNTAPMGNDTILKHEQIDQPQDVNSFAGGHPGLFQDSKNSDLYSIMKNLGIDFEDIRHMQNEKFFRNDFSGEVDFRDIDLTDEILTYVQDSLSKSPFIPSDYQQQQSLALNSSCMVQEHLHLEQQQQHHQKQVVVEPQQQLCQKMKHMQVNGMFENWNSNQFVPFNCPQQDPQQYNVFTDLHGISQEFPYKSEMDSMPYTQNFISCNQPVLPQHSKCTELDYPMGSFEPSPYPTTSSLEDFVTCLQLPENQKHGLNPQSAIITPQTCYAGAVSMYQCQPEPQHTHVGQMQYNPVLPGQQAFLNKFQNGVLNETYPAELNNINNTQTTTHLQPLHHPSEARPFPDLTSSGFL
SMARCA2 activ – activators of SMARCA2 function; 370,000 compounds, 1% hits; MG213 cells, MMTV-luciferase reporter, dexamethasone, overnight; activation, % at 9.1 µM; AID 652017; in the data active = activation above about 7.8%
Hep lipid drop – hepatic lipid droplet formation modulation; 240,000 compounds, 0.4% hits; inhibition, % at 6.5 µM; AML12 mouse hepatocytes, oleate lipid droplets, BODIPY imaging;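 active = lipid droplet intensity inhibited by at least 50%, with more than 500 cells counted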
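Test system: AML12 hepatocytes (mouse); reagent: oleate loading, 100 µM; dosing: one dose, 6.5 µM compound; incubation: overnight exposure; signal: fluorescence imaging, 20x objective, two fields per well; read-out basis: % inhibition of corrected integrated BODIPY droplet signal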
Yeast superoxide – lowers age-related superoxide in aged yeast cells; 330,000 compounds, 0.18% hits; superoxide response (% of plate mean), % at 10 µM; AID 2690; S. cerevisiae aged cells, superoxide DHE fluorescence; hits give low values;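 active = superoxide response under a set limit, about three screen SD below normal, cut at about 65% in these data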;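 also: yeast aged for seven days with compound at 30 °C before DHE staining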
Hits are given with their value; n = inactive; x = no result shown. Only some compounds are listed: those with a hit (about 4.3% of all), similar ones and a draw of the others.

SMILES | SR-BI DiI inh | SR-BI DiI-HDL act | AHR act | SMARCA2 activ | Hep lipid drop | Yeast superoxide
CCC(C)N(C(=O)CNc1nnnn1-c1ccccc1)C(C)CC (configuration not stated) | x | x | x | n | x | x
O=C(NN=Cc1ccc(O)cc1)c1cc(-c2ccc(Cl)cc2)n[nH]1 | x | x | x | n | x | x
Cc1nc2ccc(NC(=O)c3ccc(F)cc3F)cc2c(=O)[nH]1 | x | x | x | n | x | x
COC(=O)[C@]12C[C@H](CC(=O)N3CCN(C(=O)c4ccco4)CC3)C(=O)N(CCC3=CCCCC3)C1=C[C@H](C(C)C)O[C@@H]2C1CC1 | x | x | x | n | x | x
COC(=O)[C@@]12CCCCC3=C1N(CCC3)C(=O)[C@H]2CC(=O)NCCC(C)C | x | x | x | n | x | x
COC(=O)C1=C(C)N(C)C(=NCc2ccc(C(F)(F)F)cc2)NC1c1cccc(Cl)c1 (configuration not stated) | x | x | x | n | x | x
O=S(=O)(c1ccc(NC(=S)Nc2ccc3c(c2)OCO3)cc1)N1CCOCC1 | n | n | 74 | n | n | n
Cc1ccc(Nc2ncnc(-n3cccc3)n2)cc1Cl | n | n | 57.9 | n | n | n
CCn1c(Cn2nnc(-c3ccccc3)n2)nnc1SCC(=O)Nc1cccc(C)c1C | 76 | n | n | n | x | n
O=C(O)CCC1(CCC(=O)O)CCCC(CCC(=O)O)(CCC(=O)O)C1=O | n | 61 | x | n | x | x
COc1ccc(CCNC(=O)CCN2C(=O)COc3ccccc32)cc1OC | n | n | 85 | n | n | n
Cc1c(NCc2nc3ccccc3[nH]2)c(=O)n(-c2ccccc2)n1C | n | n | n | 7.8 | x | n
CC(OC(=O)c1cccnc1SCc1cc(=O)n2ccccc2n1)c1ccccn1 (configuration not stated) | n | n | 73.0 | n | x | n
Cc1nn(-c2ccc(N3CCCCC3)nn2)c(C)c1CCC(=O)Nc1ccc(F)cc1 | n | n | n | n | n | n
COC(=O)CCc1sc(Nc2ccccc2)nc1-c1ccc(OC)cc1 | n | n | n | 9.7 | n | n
C[C@H]1COc2cccc(F)c2S(=O)(=O)N1C | x | x | x | n | x | x
C=c1[nH]cc(C(C)c2c(C)n(C)c3ccccc23)/c1=C/C (configuration not stated) | x | x | x | n | x | x
N/C(=N\N=C\c1ccc(O)cc1)c1nonc1N | n | n | n | n | n | n
COc1ccc(OC)c(S(=O)(=O)NCc2ccccc2)c1 | n | n | n | n | x | n
O=c1c(Cl)cc(Cl)nn1-c1ccccc1 | n | n | n | n | n | n
O=C(O)CSc1nnc2c(n1)[nH]c1ccccc12 | n | n | n | n | n | n
Cc1cc(C(=O)N/N=C/c2cccc([N+](=O)[O-])c2)c(C)o1 | n | n | 72.3 | n | x | n
COc1ccc(/C=N/Nc2cc(N(C)C)nc(N(C)C)n2)cc1 | n | n | 49 | n | n | n
COc1cccc(Cn2cc(COC(=O)NCC(C)C)nn2)c1 | x | x | x | n | x | x
CCN(CC)S(=O)(=O)c1ccc(C(=O)Nc2cc3oc4ccccc4c3cc2OC)cc1 | n | n | 51 | n | n | n
SMILES | SR-BI DiI inh | SR-BI DiI-HDL act | AHR act | SMARCA2 activ | Hep lipid drop | Yeast superoxide
Nc1ncnc2c1ncn2[C@@H]1O[C@H](C(=O)N[C@@H](CCc2ccccc2)C(=O)N2CCN(C(=O)N3CCOCC3)CC2)[C@@H](O)[C@H]1O | x | x | x | n | x | x
COc1ccc(Cl)cc1C(=O)O/N=C(\N)c1ccccn1 | n | n | n | 7.8 | n | n
O=C(OCCN1CCN(C2CN(Cc3cn(Cc4ccccc4C(F)(F)F)nn3)S(=O)(=O)C2)CC1)c1cc2ccccc2o1 (configuration not stated) | x | x | x | n | x | x
Cc1cc(NC(=O)Cc2cn(C)c3ccccc23)ccc1Oc1cccnc1 | x | x | x | n | x | x
COc1ccc(-c2csc(NC(=S)NC(=O)/C=C/c3ccco3)n2)cc1Br | n | n | n | n | n | n
Cc1nn(-c2ccccc2)c(N2CCCC2)c1/C=N/NC(=O)c1cccc(S(=O)(=O)Nc2ccc(Cl)cc2)c1 | 77.0 | n | n | n | n | n
O=C(c1ccccc1)N1CCN(c2ncnc3c2cnn3-c2ccccc2)CC1 | n | n | 61 | n | x | n
Fc1cccc(F)c1/C=C/c1ccc2ccccc2n1 | n | n | 47.9 | n | n | n
CN1CCc2nc(SCC(=O)Nc3ccc(F)cc3)c(C#N)cc2C1 | x | x | 67 | x | n | n
CCCCc1c(C)nc(Nc2ccc(OC)cc2)[nH]c1=O | n | 60.3 | n | n | n | n
CN(Cc1ccco1)C(=O)CN1C(=O)C2(OCCCO2)c2ccccc21 | x | x | x | n | x | x
Cc1ccccc1Cn1ccc(NC(=O)c2cnn3c(C(F)(F)F)cc(-c4ccco4)nc23)n1 | n | n | 48 | n | n | n
COc1ccc(-c2cc(-c3nnc(SCC(=O)Nc4cccc(Cl)c4C)n3N)[nH]n2)cc1 | x | x | x | n | x | x
